Compound activity deposited in PubChem by several laboratories.
APP 5'UTR act = activates APP 5'UTR luciferase reporter; SH-SY5Y APP 5'UTR luciferase reporter, luminescence; zero percent = DMSO vehicle wells; activation, % at 2 µM; hit rate 1% among 190,000; AID 1276;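 active means activation above a set limit, based on mean plus 3 SD of controls, cut at about 140% in these data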
STAT3 act-1 = increases IL-6 driven STAT3 reporter signal | U3A cells, IL-6 STAT3-luciferase reporter, luminescence; 100% = signal with IL-6 EC80 alone | hit rate 0.91% among 190,000 | activation (% of control), % at 5.6 µM;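 active means activation above the screen-wide mean of compound activation plus 3 SD, cut at about 130% in these data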;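 further: 0% = background luminescence of wells with medium and substrate only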
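Material: STAT3-luciferase reporter U3A cells; Probe or stimulus: IL-6 (33 ng/mL); Incubation: compound pre-incubation 1 h before IL-6, then 6 h stimulation at 37 °C; Technique: luminescence from STAT3-driven luciferase reporter; Evaluation: % activation versus median of IL-6-stimulated wells; Controls: IL-6-only high control.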
STAT3 blocker = reduces IL-6 driven STAT3 reporter signal; U3A cells, IL-6 STAT3-luciferase reporter, luminescence; host cell line lacks STAT1; hit rate 0.89% among 190,000; inhibition, % at 5.5 µM;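 active means inhibition above the mean inhibition across all screened compounds plus 3 SD, cut at about 44% in these data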;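 further: 0% = DMSO only wells and 100% = 100 µM nifuroxazide control wells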
NF-kB neuron act = raises NF-kB expression in human neuronal cells; NF-kB reporter expression; active compounds read high; fold change at 12.5 µM; hit rate 1.6% among 190,000; in the data active means fold change above about 3.3
STAT1 blocker = STAT1 signaling inhibition; hit rate 0.35% among 200,000; inhibition, % at 5.5 µM; NIH 3T3 STAT1-luciferase reporter, IFN-gamma, luminescence;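 active means inhibition above a set limit, the mean inhibition across all tested compounds plus 3 SD, cut at about 34% in these data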;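 further: 0% = IFN-gamma with DMSO and 100% = IFN-gamma with 300 µM nifuroxazide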
STAT1 act-1 = activators of IFN-gamma induced STAT1 signaling. hit rate 2.6% among 200,000. NIH 3T3 STAT1-luciferase reporter, luminescence; 100% = IFN-gamma alone, no compound. activation (% of control), % at 5.5 µM. AID 932;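 active means activation above the screen-wide mean activation plus 3 SD, cut at about 130% in these data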;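 further: raw ratio to IFN-gamma control signal so 100% means no change and 0% no light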
STAT3 act-2 = confirmation of STAT3 signaling activators; AID 1267; hit rate 64% among 1,200; shares compounds with STAT3 act-1; U3A STAT3-luciferase reporter, IL-6 potentiation, luminescence; U3A cells lack STAT1; 100 means same as IL-6 alone; potentiation (% of control), % at 5.7 µM;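 active means percent activation of the STAT3 luciferase reporter above a set limit taken from the earlier primary screen, cut at about 130% in these data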;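 further: 0% = background signal of medium plus substrate and 100% = median of IL-6 with DMSO wells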
NFkB act STAT3ct = activates NF-kappaB, counter-screen to STAT3 activators | shares compounds with STAT3 act-1 | human cells, NF-kappaB reporter activation | hit rate 11% among 1,200 | activation (% of control), % at 5.7 µM; in the data active means activation above about 120%;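 further: reporter induced by TNF-alpha stimulation; 100% = median of stimulated DMSO wells and 0% = no signal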
STAT1 act-2 = counter-screen for STAT3 activators: STAT1 activation. shares compounds with STAT3 act-1. NIH 3T3 STAT1-luciferase reporter, IFN-gamma, luminescence. activation (% of control), % at 5.7 µM. hit rate 13% among 1,200;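 active means activation above the solvent-only control well mean plus 3 SD, set per screening run, cut at about 120% in these data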;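 further: 100% = IFN-gamma with DMSO median signal so 100% means no change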
The depositor's hits bear a star; . = no result shown. Sampled rows, rich in hits. Any-hit rate of the full collection: about 4.9%.

SMILES | APP 5'UTR act | STAT3 act-1 | STAT3 blocker | NF-kB neuron act | STAT1 blocker | STAT1 act-1 | STAT3 act-2 | NFkB act STAT3ct | STAT1 act-2
O=C(Nc1nc2c(s1)COc1ccccc1-2)c1cccs1 | 21 | 139* | -42 | 1.2 | -30 | 127 | 107 | 154* | 136*
Cc1ccc(NC(=O)C2CC(=O)N/C(=N/N=C/c3ccco3)S2)cc1C (stereo not drawn) | 7 | 104 | -5 | 1.1 | 0 | 100 | . | . | .
CN(C)/C=C/C(=O)c1ccc(Cl)c([N+](=O)[O-])c1 | 25 | 101 | -2 | 1.2 | 11 | 90 | . | . | .
Cc1ccc2ncccc2c1NC(=S)NC(=O)c1ccccc1 | 29 | 137* | -35 | 1.5 | 15 | 85 | 146* | 110 | 100
Cc1ccc(-n2c(SCC(=O)Nc3ccc4cn[nH]c4c3)nnc2-c2ccco2)cc1 | -24 | 149* | -54 | 0.61 | 10 | 94 | 143* | 105 | 96
CC1(C)C(=O)N(OCc2ccccc2)C(C)(C)C(=O)N1OCc1ccccc1 | -10 | 105 | 2 | 0.83 | 2 | 98 | . | . | .
Fc1ccc(Oc2ncccn2)c(F)c1 | -2 | 92 | 14 | 1.2 | -2 | 101 | . | . | .
CCOc1ccc(N2C(=O)CC(SC(=NC)Nc3ccc(F)cc3)C2=O)cc1 (stereo not drawn) | -9 | 99 | 5 | 2 | 1 | 104 | . | . | .
Cc1nc2c(-c3ccc(Cl)cc3)cnn2c2c1CCC2 | 37 | 142* | -51 | 1.3 | -3 | 102 | 151* | 110 | 110
CSc1nsc(/C=C/Nc2ccc(C)cc2)c1C#N | -15 | 137* | -45 | 1 | 0 | 103 | 136* | 105 | 108
CC12CCC(C(=O)N(CC(O)CN3CCCCCC3)C1=O)C2(C)C (stereo not drawn) | -14 | 92 | 12 | 1.5 | 11 | 90 | . | . | .
CC1CCN(C(=O)c2ccc(COc3ccccc3Cl)o2)CC1 | 4 | 104 | 0 | 1.1 | -3 | 103 | . | . | .
CCc1ccc(OCC(=O)N/N=C2\CC(=O)c3ccccc32)cc1 | -16 | 146* | -58 | 0.59 | -2 | 102 | 128 | 110 | 117
CC(=O)c1cccc(NC(=O)C23CC4CC(C2)CC(n2cncn2)(C4)C3)c1 | -5 | 90 | 11 | 1.1 | 7 | 94 | . | . | .
Cc1cccc2c(N)c3c(nc12)CCCC3 (tested in a mixture with another compound) | 19 | 109 | -8 | 1.8 | -22 | 118 | . | . | .
CCOC(=O)C1=C(C)NC2=C(C(=O)CCC2)C1c1coc2ccccc2c1=O (stereo not drawn) | 2 | 145* | -44 | 0.9 | 0 | 100 | 150* | 101 | 102
NC(=O)c1c(NC(=O)C2CCCO2)sc2c1CCCC2 (stereo not drawn) | 24 | 93 | 10 | 1.4 | -24 | 121 | . | . | .
CC(C)(C)C(=O)COc1ccccc1[N+](=O)[O-] | -3 | 103 | 6 | 0.75 | 6 | 94 | . | . | .
Cc1ccc(-n2nc(C)c3c2OC(N)=C(C#N)C3c2ccoc2)cc1 (stereo not drawn) | 2 | 177* | -85 | 0.81 | 6 | 95 | 153* | 104 | 91
COc1nc2c(C)cccc2cc1-c1noc(-c2ccco2)n1 | 7 | 163* | -70 | 1.2 | 9 | 91 | 144* | 109 | 99
COc1cccc(-c2nnc3n2N=C(C(C)(C)C)CS3)c1 | -27 | 204* | -119 | 0.72 | 12 | 89 | 184* | 34 | 111
COc1cc(/C=N/NC(=O)c2nonc2N)cc(OC)c1OC | 10 | 102 | 5 | 1.1 | -12 | 110 | . | . | .
Cc1ccc(OCCOC(=O)CCc2nc3ccccc3c(=O)[nH]2)cc1 | 16 | 106 | 0 | 1.1 | 1 | 98 | . | . | .
O=C1C(C=NCc2ccco2)=C(O)c2ccccc21 | 98 | 141* | -41 | 1.9 | -19 | 119 | 187* | 135* | 164*
O=C(CCN1CCOCC1)N1CCc2c([nH]c3ccccc23)C1c1cccc(Cl)c1 (stereo not drawn) | -11 | 142* | -41 | 1.1 | 6 | 94 | 172* | 110 | 87
SMILES | APP 5'UTR act | STAT3 act-1 | STAT3 blocker | NF-kB neuron act | STAT1 blocker | STAT1 act-1 | STAT3 act-2 | NFkB act STAT3ct | STAT1 act-2
O=C(Nc1nc2c(s1)CCc1ccccc1-2)c1cccs1 | 44 | 121 | -22 | 1.5 | -10 | 109 | . | . | .
Cc1ccc(C2NC(=O)c3c(sc(C)c3C)N2)c(O)c1 (stereo not drawn) | 0 | 158* | -59 | 1.8 | -1 | 101 | 159* | 106 | 98
Cn1c(SCC(=O)Nc2ccc3cn[nH]c3c2)nnc1-c1cnccn1 | -9 | 145* | -50 | 0.92 | 3 | 99 | 146* | 100 | 99
CC1CC(C)(C)N2C(=O)C3(Nc4ccccc4S3)c3cccc1c32 (stereo not drawn) | 1 | 107 | -1 | 0.87 | 6 | 95 | . | . | .
O=C(CCc1ccc(S(=O)(=O)N2CCOCC2)cc1)OCc1nc2ccccc2s1 | 24 | 142* | -44 | 1.6 | -22 | 120 | 147* | 122* | 136*
COc1cc(OC)cc(C(=O)Oc2ccc(/C=N/Nc3nc4ccccc4s3)cc2OC)c1 | 115 | 148* | -51 | 1.7 | -23 | 121 | 151* | 97 | 155*
O=C(c1cccnc1)N1CCc2ccccc21 | 8 | 159* | -66 | 0.92 | -1 | 101 | 140* | 102 | 95
COc1cccc(C(=O)OCC(=O)c2c[nH]c3ccccc23)c1O | 25 | 144* | -50 | 1.3 | -4 | 103 | 138* | 114 | 94
CCNC(=O)COC(=O)/C=C/c1cccc(F)c1 | 10 | 95 | 9 | 1.1 | 6 | 94 | . | . | .
CC(C)NC(=O)c1c2c(nc3ccccc13)CCCC2 | -10 | 108 | -8 | 1.1 | -5 | 109 | . | . | .
CCOC(=O)c1cc(C)sc1/N=C/C1=C(O)CCCC1=O | 13 | 103 | -3 | 1.1 | -11 | 110 | . | . | .
O=C(N/N=C/c1c(O)ccc2ccccc12)c1[nH]ncc1Br | -72 | 92 | 9 | 1.1 | -10 | 108 | . | . | .
CCOC(=O)CC1C(=O)NCCN1C(=O)c1cc2c(=O)n3cccc(C)c3nc2s1 (stereo not drawn) | 7 | 164* | -73 | 1.1 | 2 | 99 | 139* | 105 | 99
CN(C)c1nc(OCCNC(=O)COc2ccc(Cl)cc2Cl)nc(N(C)C)n1 | -3 | 146* | -49 | 1.1 | 4 | 96 | 127 | 98 | 91
CC(Sc1c[nH]c2ccccc12)C(=O)O (stereo not drawn) | 12 | 147* | -48 | 1.2 | -3 | 103 | 115 | 99 | 101
